According to ChEMBL document CHEMBL1255444, “In vitro antibacterial activities of JNJ-Q2, a new broad-spectrum fluoroquinolone” (Antimicrob Agents Chemother, 2010):
In brackets after ≈: the same amount, converted by molar mass. Activity calls are given as the source filed them. No cut-off for these calls is given here.

Experiments:
[1] = tested on: Streptococcus pneumoniae; experiment: Antibacterial activity against Streptococcus pneumoniae isolate OC6608 assessed as log reduction in bacterial growth at 2 times MIC measured at 24 hrs by time-kill assay; assay type: functional
How it was run: (§1)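 Drug was diluted from 50× stocks made in water or acidified water. Samples were taken at 6 and 24 h and serially diluted onto TSA-5% sheep blood plates. Plates were incubated 20–24 h at 37°C in 5% CO2 before counting CFU. Log10 titer change is given relative to the starting inoculum.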

[2] = Dissociation constant, pKa of the compound; assay type: physicochemical
[3] = tested on: Streptococcus pneumoniae; experiment: Antibacterial activity against penicillin-resistant Streptococcus pneumoniae by broth microdilution method; assay type: functional, organism-based
How it was run: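 CLSI M07-A7 broth microdilution MIC in cation-adjusted Mueller-Hinton medium. For S. pneumoniae the medium was supplemented with 5% lysed horse blood. CLSI quality-control strains were included as appropriate.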

[4] = tested on: Streptococcus pneumoniae; experiment: Antibacterial activity against Streptococcus pneumoniae ATCC 49619 by broth microdilution method; assay type: functional
How it was run: (§2)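 MICs by CLSI M07-A7 broth microdilution in cation-adjusted Mueller-Hinton medium. For S. pneumoniae the medium was supplemented with 5% lysed horse blood. CLSI quality control strains were run alongside as appropriate.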

[5] = tested on: Staphylococcus epidermidis; experiment: Antibacterial activity against methicillin-, ciprofloxacin-resistant Staphylococcus epidermidis by broth microdilution method; assay type: functional
[6] = tested on: Klebsiella aerogenes; experiment: Antibacterial activity against Enterobacter aerogenes by broth microdilution method; assay type: functional; how it was run: as §2
[7] = tested on: Klebsiella pneumoniae; experiment: Antibacterial activity against Klebsiella pneumoniae by broth microdilution method; assay type: functional; how it was run: as §2
[8] = tested on: Providencia stuartii; experiment: Ratio of Ciprofloxacin MIC90 to compound MIC90 for Providencia stuartii; assay type: functional
[9] = tested on: Streptococcus pneumoniae; experiment: Ratio of Levofloxacin MIC90 to compound MIC90 for ciprofloxacin-resistant Streptococcus pneumoniae; assay type: functional
[10] = tested on: Streptococcus pneumoniae; experiment: Ratio of Gemifloxacin MIC90 to compound MIC90 for ciprofloxacin-resistant Streptococcus pneumoniae; assay type: functional
[11] = tested on: Streptococcus pneumoniae; experiment: Antibacterial activity against Streptococcus pneumoniae isolate OC7189 by broth microdilution method; assay type: functional
How it was run: (§3)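 CLSI M07-A7 broth microdilution MIC. Medium was cation-adjusted Mueller-Hinton broth. For S. pneumoniae it was Mueller-Hinton supplemented with 5% lysed horse blood. CLSI quality-control strains were included as appropriate.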

[12] = tested on: Streptococcus pneumoniae; experiment: Antibacterial activity against Streptococcus pneumoniae isolate OC7189 assessed as log reduction in bacterial growth at 2 times MIC measured at 6 hrs by time-kill assay; assay type: functional; how it was run: as §1
[13] = tested on: Streptococcus pneumoniae; experiment: Antibacterial activity against Streptococcus pneumoniae isolate OC7189 assessed as log reduction in bacterial growth at 4 times MIC measured at 6 hrs by time-kill assay; assay type: functional; how it was run: as §1
[14] = tested on: Streptococcus pneumoniae; experiment: Antibacterial activity against Streptococcus pneumoniae isolate OC7189 assessed as log reduction in bacterial growth at 2 times MIC measured at 24 hrs by time-kill assay; assay type: functional; how it was run: as §1
[15] = tested on: Streptococcus pneumoniae; experiment: Antibacterial activity against Streptococcus pneumoniae isolate OC6608 assessed as log reduction in bacterial growth at 4 times MIC measured at 6 hrs by time-kill assay; assay type: functional; how it was run: as §1
[16] = tested on: Streptococcus pneumoniae; experiment: Antibacterial activity against Streptococcus pneumoniae isolate OC5462 by broth microdilution method; assay type: functional; how it was run: as §3
[17] = tested on: Streptococcus pneumoniae; experiment: Antibacterial activity against Streptococcus pneumoniae isolate OC7376 by broth microdilution method; assay type: functional; how it was run: as §3
[18] = tested on: Streptococcus pneumoniae; experiment: Antibacterial activity against Streptococcus pneumoniae isolate OC6585 assessed as log reduction in bacterial growth at 4 times MIC measured at 24 hrs by time-kill assay; assay type: functional; how it was run: as §1
[19] = tested on: Streptococcus pneumoniae; experiment: Antibacterial activity against Streptococcus pneumoniae isolate OC6610 assessed as log reduction in bacterial growth at 2 times MIC measured at 6 hrs by time-kill assay; assay type: functional; how it was run: as §1
[20] = tested on: Streptococcus pneumoniae; experiment: Antibacterial activity against Streptococcus pneumoniae isolate OC6610 assessed as log reduction in bacterial growth at 4 times MIC measured at 24 hrs by time-kill assay; assay type: functional; how it was run: as §1
[21] = tested on: Staphylococcus aureus; experiment: Antibacterial activity against methicillin-resistant Staphylococcus aureus isolate OC8525 harboring wild type quinolone resistance-determining region by broth microdilution method; assay type: functional
[22] = tested on: Staphylococcus aureus; experiment: Antibacterial activity against methicillin-resistant Staphylococcus aureus isolate OC2838 by broth microdilution method; assay type: functional; how it was run: as §3
[23] = tested on: Staphylococcus aureus; experiment: Antibacterial activity against methicillin-resistant Staphylococcus aureus isolate OC17042 harboring gyrA S84L/G106D, parC S80F and parE D732N mutant gene by broth microdilution method; assay type: functional; how it was run: as §3
[24] = tested on: Staphylococcus aureus; experiment: Antibacterial activity against methicillin-resistant Staphylococcus aureus isolate OC11223 assessed as log reduction in bacterial growth at 2 times MIC measured at 24 hrs by time-kill assay; assay type: functional
How it was run: (§4)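 Overnight MRSA cultures were diluted into fresh cation-adjusted Mueller-Hinton broth to about 5 × 10^6 CFU/ml. […] Samples were plated serially diluted on trypticase soy agar, and CFU were counted after 20-24 h at 37°C. Value is the log10 decrease at 24 h from the starting inoculum; detection limit 100 CFU.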

[25] = tested on: Staphylococcus aureus; experiment: Antibacterial activity against methicillin-resistant Staphylococcus aureus isolate OC12501 assessed as log reduction in bacterial growth at 2 times MIC measured at 24 hrs by time-kill assay; assay type: functional; how it was run: as §4
[26] = tested on: Staphylococcus aureus; experiment: Antibacterial activity against methicillin-resistant Staphylococcus aureus isolate OC8530 harboring gyrA S84L and parC I143V mutant gene assessed as log reduction in bacterial growth at 4 times MIC measured at 24 hrs by time-kill assay; assay type: functional
How it was run: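 Time-kill in cation-adjusted Mueller-Hinton broth. […] Samples were taken up to 24 h, serially diluted onto TSA and counted after 20–24 h at 37°C. Result is log10 decrease at 24 h from the starting inoculum; detection limit 100 CFU.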

[27] = tested on: Staphylococcus aureus; experiment: Antibacterial activity against methicillin-resistant Staphylococcus aureus isolate OC4222 harboring gyrA S84L and parC S80F mutant gene assessed as log reduction in bacterial growth at 4 times MIC measured at 24 hrs by time-kill assay; assay type: functional; how it was run: as §4
[28] = tested on: Staphylococcus aureus; experiment: Antibacterial activity against methicillin-resistant Staphylococcus aureus isolate OC17042 harboring gyrA S84L/G106D, parC S80F and parE D732N mutant gene assessed as log reduction in bacterial growth at 2 times MIC measured at 24 hrs by time-kill assay; assay type: functional; how it was run: as §4
[29] = tested on: Staphylococcus aureus; experiment: Antibacterial activity against methicillin-resistant Staphylococcus aureus isolate OC17042 harboring gyrA S84L/G106D, parC S80F and parE D732N mutant gene assessed as log reduction in bacterial growth at 4 times MIC measured at 24 hrs by time-kill assay; assay type: functional; how it was run: as §4
[30] = tested on: Staphylococcus aureus; experiment: Antibacterial activity against methicillin-resistant Staphylococcus aureus isolate OC11521 harboring gyrA S84L/S85P, parC E84G mutant gene assessed as log reduction in bacterial growth at 2 times MIC measured at 24 hrs by time-kill assay; assay type: functional; how it was run: as §4
[31] = tested on: Streptococcus pneumoniae; experiment: Antibacterial activity against Streptococcus pneumoniae R6 by agar dilution method; assay type: functional
How it was run: (§5)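 MICs for the resistance-selection studies were determined by CLSI agar dilution on Mueller-Hinton medium. For S. pneumoniae the medium was supplemented with 5% lysed horse blood. For MRSA fluctuation-assay strains an arithmetic agar dilution scheme was used for a more precise MIC.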

[32] = tested on: Streptococcus pneumoniae; experiment: Antibacterial activity against Streptococcus pneumoniae OC7452 harboring parC S79Y mutant gene by agar dilution method; assay type: functional; how it was run: as §5
[33] = tested on: Staphylococcus aureus; experiment: Antibacterial activity against methicillin-resistant Staphylococcus aureus isolate OC8525 harboring wild type quinolone resistance-determining region by agar dilution method; assay type: functional
How it was run: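 CLSI agar dilution MIC on cation-adjusted Mueller-Hinton medium. These were the MIC values used for the resistance studies, and CLSI quality-control strains were included as appropriate.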

For COc1c(N2CCC/C(=C(\F)CN)C2)c(F)cc2c(=O)c(C(=O)O)cn(C3CC3)c12 [ACORAFLOXACIN], the deltalog10CFU/ml [1] was 5.8, the pKa [2] was 6.13 and the Activity [3] was “Active”. The MIC50 [4] was 0.015 µg/mL (≈ 0.0358 µM), the MIC90 [4] was 0.12 µg/mL (≈ 0.286 µM) and the MIC50 [5] was 0.12 µg/mL (≈ 0.286 µM). The MIC90 [5] was 0.25 µg/mL (≈ 0.596 µM), the MIC50 [6] was 0.12 µg/mL (≈ 0.286 µM) and the MIC90 [6] was 0.25 µg/mL (≈ 0.596 µM). For the same compound, the MIC50 [7] was 0.12 µg/mL (≈ 0.286 µM), the MIC90 [7] was 0.25 µg/mL (≈ 0.596 µM) and the Ratio [8] was 16. It also gave a Ratio [9] of 9, a Ratio [10] of 9 and an MIC [11] of 0.015 µg/mL (≈ 0.0358 µM). It also gave a deltalog10CFU/ml [12] of 4, a deltalog10CFU/ml [13] of 4.2 and a deltalog10CFU/ml [14] of 7.5. It also gave a deltalog10CFU/ml [15] of 4.7, an MIC [16] of 0.06 µg/mL (≈ 0.143 µM) and an MIC [17] of 0.12 µg/mL (≈ 0.286 µM). For the same compound, the deltalog10CFU/ml [18] was 6.6, the deltalog10CFU/ml [19] was 3.4 and the deltalog10CFU/ml [20] was 6.9. It also gave an MIC [21] of 0.008 µg/mL (≈ 0.0191 µM), an MIC [22] of 0.25 µg/mL (≈ 0.596 µM) and an MIC [23] of 0.5 µg/mL (≈ 1.19 µM). For the same compound, the deltalog10CFU/ml [24] was 2.5, the deltalog10CFU/ml [25] was 6.2 and the deltalog10CFU/ml [26] was 6.3. For the same compound, the deltalog10CFU/ml [27] was 4.2, the deltalog10CFU/ml [28] was 3.8 and the deltalog10CFU/ml [29] was 3.5. For the same compound, the deltalog10CFU/ml [30] was 2.3, the MIC [31] was 0.015 µg/mL (≈ 0.0358 µM) and the MIC [32] was 0.015 µg/mL (≈ 0.0358 µM). For the same compound, the MIC [33] was 0.012 µg/mL (≈ 0.0286 µM).
